Results published in ChEMBL document CHEMBL3124882, “Semi-synthesis of acylated triterpenes from olive-oil industry wastes for the development of anticancer and anti-HIV agents” (Eur J Med Chem, 2014).
pIC50: −log10 of the molar value. Values belong to the molecule of their own block, whether it stands above or below them. Activity calls are given as the source filed them. The rule behind the calls is not given here.

Key:
[1] = tested on: B16-F10; test: Induction of ROS generation in mouse B16F10 cells at IC50 to 2 X IC50 after 72 hrs by rhodamine123/propidium iodide staining-based FACS analysis; format: functional, cell-based
Procedure, shortened: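 B16F10 cells, 11·10^4 per well, treated 72 h at IC50 or 2×IC50, then given fresh medium with dihydrorhodamine 123 at a final 5 µg/mL for 30 min. Cells washed, resuspended in PBS and read by flow cytometry for Rh123 and PI fluorescence (excitation 500 nm, emission 536 nm). Rh123+ cells scored ROS-positive regardless of PI. Three experiments in duplicate, mean ± S.E.M.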

[2] = tested on: B16-F10; test: Induction of apoptosis in mouse B16F10 cells assessed as necrotic cells at 2 X IC50 after 72 hrs by annexin V-FITC/propidium iodide staining-based FACS analysis (reference value: 4.0 +/- 0.6%); format: functional
[3] = tested on: B16-F10; test: Induction of apoptosis in mouse B16F10 cells assessed as necrotic cells at IC50 after 72 hrs by annexin V-FITC/propidium iodide staining-based FACS analysis (reference value: 4.0 +/- 0.6%); format: functional
[4] = tested on: B16-F10; test: Induction of apoptosis in mouse B16F10 cells assessed as total apoptotic cells at 2 X IC50 after 72 hrs by annexin V-FITC/propidium iodide staining-based FACS analysis (reference value: 13.7 +/- 2.7%); format: functional
[5] = tested on: B16-F10; test: Induction of apoptosis in mouse B16F10 cells assessed as total apoptotic cells at IC50 after 72 hrs by annexin V-FITC/propidium iodide staining-based FACS analysis (reference value: 13.7 +/- 2.7%); format: functional
[6] = tested on: B16-F10; test: Induction of apoptosis in mouse B16F10 cells assessed as late apoptotic cells at 2 X IC50 after 72 hrs by annexin V-FITC/propidium iodide staining-based FACS analysis (reference value: 9.8 +/- 2.2%); format: functional
[7] = tested on: B16-F10; test: Induction of apoptosis in mouse B16F10 cells assessed as late apoptotic cells at IC50 after 72 hrs by annexin V-FITC/propidium iodide staining-based FACS analysis (reference value: 9.8 +/- 2.2%); format: functional
[8] = tested on: B16-F10; test: Induction of apoptosis in mouse B16F10 cells assessed as early apoptotic cells at 2 X IC50 after 72 hrs by annexin V-FITC/propidium iodide staining-based FACS analysis (reference value: 3.9 +/- 0.4%); format: functional
[9] = tested on: B16-F10; test: Induction of apoptosis in mouse B16F10 cells assessed as early apoptotic cells at IC50 after 72 hrs by annexin V-FITC/propidium iodide staining-based FACS analysis (reference value: 3.9 +/- 0.4%); format: functional
[10] = tested on: B16-F10; test: Induction of apoptosis in mouse B16F10 cells assessed as normal cells at IC50 after 72 hrs by annexin V-FITC/propidium iodide staining-based FACS analysis (reference value: 77.9 +/- 1.5%); format: functional
[11] = tested on: B16-F10; test: Cytotoxicity against mouse B16F10 cells after 72 hrs by MTT assay; format: functional, cell-based; conditions: B16-F10, 72 h
Procedure, shortened: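 B16F10 cells (DMEM, 2 mM glutamine, 10% heat-inactivated FCS, penicillin/streptomycin; subconfluent) seeded at 11·10^3 per well and exposed to 0–80 µg/mL for 72 h. Compounds were diluted from a 10 mg/mL stock in 50% DMSO/PBS. MTT 0.5 mg/mL for 2 h, formazan dissolved in DMSO, absorbance at 550 nm. Viability is relative to untreated controls; IC50 from four assays of six replicates, mean ± S.E.M.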

[12] = tested on: B16-F10; test: Induction of apoptosis in mouse B16F10 cells assessed as normal cells at 2 X IC50 after 72 hrs by annexin V-FITC/propidium iodide staining-based FACS analysis (reference value: 77.9 +/- 1.5%); format: functional
[13] = molecular target: Protease (Human immunodeficiency virus 1, UniProt Q9YQ12); test: Inhibition of HIV1 recombinant protease expressed in Escherichia coli using Abz-Ala-Arg-Val-Nle-Tyr(NO2)-Glu-Ala-Nle-NH2 as substrate by FRET assay
Sequence of Protease (Q9YQ12 whole entry): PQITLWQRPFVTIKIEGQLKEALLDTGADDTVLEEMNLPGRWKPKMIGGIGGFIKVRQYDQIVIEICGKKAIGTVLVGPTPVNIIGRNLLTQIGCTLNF

SMILES: CC1(C)CC[C@]2(C(=O)O)CC[C@]3(C)C(=CC[C@@H]4[C@@]5(C)CC[C@H](OC(=O)c6ccccc6)C(C)(C)[C@@H]5CC[C@]43C)[C@@H]2C1
Activity [1]: Active
Activity [2]: 8.5%
Activity [3]: 3.8%
Activity [4]: 60%
Activity [5]: 51.6%
Activity [6]: 50.5%
Activity [7]: 37.6%
Activity [8]: 9.5%
Activity [9]: 14%
Activity [10]: 44.6%
pIC50 [11]: 3.79
Activity [12]: 31.6%

pIC50 [13]: 4.51
SMILES: CCCC(=O)O[C@@H]1C[C@]2(C)[C@H]3CC=C4[C@@H]5CC(C)(C)CC[C@]5(C(=O)O)CC[C@@]4(C)[C@]3(C)CC[C@H]2C(C)(C)[C@H]1OC(=O)CCC

pIC50 [13]: 4.84
SMILES: CC(C)(CC(=O)O)CC(=O)O[C@@H]1C[C@]2(C)[C@H]3CC=C4[C@@H]5CC(C)(C)CC[C@]5(C(=O)O)CC[C@@]4(C)[C@]3(C)CC[C@H]2C(C)(C)[C@H]1O

pIC50 [13]: 5.85
SMILES: CC1(C)CC[C@]2(C(=O)O)CC[C@]3(C)C(=CC[C@@H]4[C@@]5(C)C[C@@H](OC(=O)CCCC(=O)O)[C@H](OC(=O)CCCC(=O)O)C(C)(C)[C@@H]5CC[C@]43C)[C@@H]2C1

pIC50 [13]: 6.25
SMILES: CC1(C)CC[C@]2(C(=O)O)CC[C@]3(C)C(=CC[C@@H]4[C@@]5(C)CC[C@H](OC(=O)CCCC(=O)O)C(C)(C)[C@@H]5CC[C@]43C)[C@@H]2C1

SMILES: CC(C)(CC(=O)O)CC(=O)O[C@H]1CC[C@]2(C)[C@H]3CC=C4[C@@H]5CC(C)(C)CC[C@]5(C(=O)OCc5ccccc5)CC[C@@]4(C)[C@]3(C)CC[C@H]2C1(C)C
Activity [1]: Active
Activity [2]: 6.4%
Activity [3]: 5.3%
Activity [4]: 88.8%
Activity [5]: 86.5%
Activity [6]: 36.1%
Activity [7]: 42.6%
Activity [8]: 52.8%
Activity [9]: 44%
Activity [10]: 8.3%
pIC50 [11]: 4.85
Activity [12]: 4.9%

SMILES: CCC(=O)O[C@H]1CC[C@]2(C)[C@H]3CC=C4[C@@H]5CC(C)(C)CC[C@]5(C(=O)O)CC[C@@]4(C)[C@]3(C)CC[C@H]2C1(C)C
Activity [1]: Active
Activity [2]: 2%
Activity [3]: 1.3%
Activity [4]: 60.8%
Activity [5]: 74.4%
Activity [6]: 16.5%
Activity [7]: 27.4%
Activity [8]: 44.3%
Activity [9]: 47%
Activity [10]: 24.3%
pIC50 [11]: 3.79
Activity [12]: 37.2%

pIC50 [13]: 4.81
SMILES: CC1(C)CC[C@]2(C(=O)OCc3ccccc3)CC[C@]3(C)C(=CC[C@@H]4[C@@]5(C)C[C@@H](OC(=O)CCC(=O)O)[C@H](O)C(C)(C)[C@@H]5CC[C@]43C)[C@@H]2C1

pIC50 [13]: 5.41
SMILES: CC1(C)CC[C@]2(C(=O)OCc3ccccc3)CC[C@]3(C)C(=CC[C@@H]4[C@@]5(C)C[C@@H](OC(=O)CCCC(=O)O)[C@H](OC(=O)CCCC(=O)O)C(C)(C)[C@@H]5CC[C@]43C)[C@@H]2C1

pIC50 [13]: 3.65
SMILES: CCCC(=O)O[C@@H]1C[C@]2(C)[C@H]3CC=C4[C@@H]5CC(C)(C)CC[C@]5(C(=O)OCc5ccccc5)CC[C@@]4(C)[C@]3(C)CC[C@H]2C(C)(C)[C@H]1O

pIC50 [13]: 6.51
SMILES: CC1(C)CC[C@]2(C(=O)O)CC[C@]3(C)C(=CC[C@@H]4[C@@]5(C)CC[C@H](OC(=O)c6ccccc6C(=O)O)C(C)(C)[C@@H]5CC[C@]43C)[C@@H]2C1

pIC50 [13]: 5.72
SMILES: CC1(C)CC[C@]2(C(=O)OCc3ccccc3)CC[C@]3(C)C(=CC[C@@H]4[C@@]5(C)C[C@@H](OC(=O)c6ccccc6C(=O)O)[C@H](OC(=O)c6ccccc6C(=O)O)C(C)(C)[C@@H]5CC[C@]43C)[C@@H]2C1

SMILES: CC1(C)CC[C@]2(C(=O)OCc3ccccc3)CC[C@]3(C)C(=CC[C@@H]4[C@@]5(C)CC[C@H](O)C(C)(C)[C@@H]5CC[C@]43C)[C@@H]2C1
Activity [2]: 4.1%
Activity [3]: 4.3%
Activity [4]: 41.6%
Activity [5]: 27.8%
Activity [6]: 18.6%
Activity [7]: 12.2%
Activity [8]: 23%
Activity [9]: 15.6%
Activity [10]: 67.9%
pIC50 [11]: 4.28
Activity [12]: 54.3%

pIC50 [13]: 5.28
SMILES: CC1(C)CC[C@]2(C(=O)OCc3ccccc3)CC[C@]3(C)C(=CC[C@@H]4[C@@]5(C)C[C@@H](OC(=O)CCC(=O)O)[C@H](OC(=O)CCC(=O)O)C(C)(C)[C@@H]5CC[C@]43C)[C@@H]2C1

pIC50 [13]: 5.49
SMILES: CC1(C)CC[C@]2(C(=O)O)CC[C@]3(C)C(=CC[C@@H]4[C@@]5(C)C[C@@H](OC(=O)CCCC(=O)O)[C@H](O)C(C)(C)[C@@H]5CC[C@]43C)[C@@H]2C1

pIC50 [13]: 4.20
SMILES: CC1(C)CC[C@]2(C(=O)O)CC[C@]3(C)C(=CC[C@@H]4[C@@]5(C)C[C@@H](O)[C@H](O)C(C)(C)[C@@H]5CC[C@]43C)[C@@H]2C1 [MASLINIC ACID]
Activity [2]: 2%
Activity [3]: 11.7%
Activity [4]: 89.8%
Activity [5]: 74.9%
Activity [6]: 21%
Activity [7]: 54.2%
Activity [8]: 68.8%
Activity [9]: 20.8%
Activity [10]: 10.9%
pIC50 [11]: 4.44
Activity [12]: 8.3%

pIC50 [13]: 6.15
SMILES: CC(C)(CC(=O)O)CC(=O)O[C@H]1CC[C@]2(C)[C@H]3CC=C4[C@@H]5CC(C)(C)CC[C@]5(C(=O)O)CC[C@@]4(C)[C@]3(C)CC[C@H]2C1(C)C

SMILES: CC1(C)CC[C@]2(C(=O)OCc3ccccc3)CC[C@]3(C)C(=CC[C@@H]4[C@@]5(C)C[C@@H](O)[C@H](O)C(C)(C)[C@@H]5CC[C@]43C)[C@@H]2C1 [BENZYL MASLINATE]
Activity [2]: 0.1%
Activity [3]: 0.3%
Activity [4]: 88.4%
Activity [5]: 94.7%
Activity [6]: 2.2%
Activity [7]: 10.6%
Activity [8]: 86.2%
Activity [9]: 84.2%
Activity [10]: 5%
pIC50 [11]: 4.72
Activity [12]: 11.3%

pIC50 [13]: 4.56
SMILES: CC(C)(CC(=O)O)CC(=O)O[C@@H]1C[C@]2(C)[C@H]3CC=C4[C@@H]5CC(C)(C)CC[C@]5(C(=O)O)CC[C@@]4(C)[C@]3(C)CC[C@H]2C(C)(C)[C@H]1OC(=O)CC(C)(C)CC(=O)O

pIC50 [13]: 4.85
SMILES: CC1(C)CC[C@]2(C(=O)O)CC[C@]3(C)C(=CC[C@@H]4[C@@]5(C)C[C@@H](OC(=O)c6ccccc6C(=O)O)[C@H](O)C(C)(C)[C@@H]5CC[C@]43C)[C@@H]2C1

pIC50 [13]: 5.64
SMILES: CC1(C)CC[C@]2(C(=O)O)CC[C@]3(C)C(=CC[C@@H]4[C@@]5(C)C[C@@H](OC(=O)c6ccccc6C(=O)O)[C@H](OC(=O)c6ccccc6C(=O)O)C(C)(C)[C@@H]5CC[C@]43C)[C@@H]2C1

pIC50 [13]: 5.72
SMILES: CC1(C)CC[C@]2(C(=O)O)CC[C@]3(C)C(=CC[C@@H]4[C@@]5(C)C[C@@H](OC(=O)CCC(=O)O)[C@H](OC(=O)CCC(=O)O)C(C)(C)[C@@H]5CC[C@]43C)[C@@H]2C1

pIC50 [13]: 4.24
SMILES: CC1(C)CC[C@]2(C(=O)O)CC[C@]3(C)C(=CC[C@@H]4[C@@]5(C)CC[C@H](O)C(C)(C)[C@@H]5CC[C@]43C)[C@@H]2C1 [OLEANOLIC_ACID]
Activity [2]: 8.7%
Activity [3]: 10.1%
Activity [4]: 41.5%
Activity [5]: 44.6%
Activity [6]: 12.4%
Activity [7]: 28.2%
Activity [8]: 29.1%
Activity [9]: 16.4%
Activity [10]: 44.9%
pIC50 [11]: 3.97
Activity [12]: 49.8%

pIC50 [13]: 3.82
SMILES: CCCCCC(=O)O[C@@H]1C[C@]2(C)[C@H]3CC=C4[C@@H]5CC(C)(C)CC[C@]5(C(=O)OCc5ccccc5)CC[C@@]4(C)[C@]3(C)CC[C@H]2C(C)(C)[C@H]1OC(=O)CCCCC

pIC50 [13]: 5.46
SMILES: CC1(C)CC[C@]2(C(=O)O)CC[C@]3(C)C(=CC[C@@H]4[C@@]5(C)C[C@@H](OC(=O)CCC(=O)O)[C@H](O)C(C)(C)[C@@H]5CC[C@]43C)[C@@H]2C1

pIC50 [13]: 4.14
SMILES: CCCCCCCCCCCC(=O)O[C@@H]1C[C@]2(C)[C@H]3CC=C4[C@@H]5CC(C)(C)CC[C@]5(C(=O)OCc5ccccc5)CC[C@@]4(C)[C@]3(C)CC[C@H]2C(C)(C)[C@H]1OC(=O)CCCCCCCCCCC
